Values after ≈ are worked out from the molar mass of the structure shown.
Tests used:
[1] = system: Bifidobacterium longum; assay: Antimicrobial activity against 90 mins oxgall-stressed Bifidobacterium longum ATCC 15707 after 18 hrs; assay type: functional
Method in brief: (§1)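 Cells pelleted from mid-log MRS culture and resuspended in MRS (initial pH 6.5) with 0.3% (wt/vol) oxgall for 90 min anaerobically at 37°C. They were then regrown in MRS pH 6.5 for 24 h (footnote: 18 h) anaerobically and tested for MIC by the same broth microdilution assay. Median of four repetitions.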

[2] = system: Bifidobacterium breve; assay: Antimicrobial activity against Bifidobacterium breve ATCC 15700; assay type: functional
Method in brief: (§2)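 Broth microdilution in MRS plus 0.05% L-cysteine-HCl. Mid-log culture adjusted to OD650 0.1, giving about 2.5 × 10^4 to 5.0 × 10^4 CFU/well, then added to twofold serial dilutions of agent. Plates incubated anaerobically at 37°C for 18 h and read at OD650. MIC is the lowest concentration matching the uninoculated blank OD, taken as the median of four repeats.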

[3] = system: Bifidobacterium bifidum; assay: Antimicrobial activity against 60 min 1 M HCl-stressed Bifidobacterium bifidum R0071 after 18 hrs; assay type: functional
Method in brief: (§3)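 Mid-log MRS culture pelleted and resuspended in MRS broth brought to pH 2.0 with 1 M HCl, held anaerobically at 37°C for 60 min, then subcultured in MRS (pH 6.5) for 24 h anaerobically before MIC testing by broth microdilution (as for unstressed cells). Table footnote gives 18 h anaerobic regrowth after the stress. MIC is the median of four repetitions.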

[4] = system: Bifidobacterium breve; assay: Antimicrobial activity against 60 min 1 M HCl-stressed Bifidobacterium breve ATCC 15700 after 18 hrs; assay type: functional; method in brief: as §3
[5] = system: Bifidobacterium longum; assay: Antimicrobial activity against 90 mins oxgall-stressed Bifidobacterium longum P/N 601377 after 18 hrs; assay type: functional; method in brief: as §1
[6] = system: Bifidobacterium bifidum; assay: Antimicrobial activity against 90 mins hydrogen peroxide-stressed Bifidobacterium bifidum R0071 after 18 hrs; assay type: functional
Method in brief: (§4)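 Stress applied for 90 min at 37°C under anaerobic conditions, using MRS (initial pH 6.5) containing H2O2 at each strain's own inhibitory concentration. The H2O2 level was set beforehand by microplate tolerance testing. Challenged cells were regrown in MRS for 24 h (footnote: 18 h) before MIC testing by broth microdilution. Median of four repetitions.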

[7] = system: Bifidobacterium thermophilum; assay: Antimicrobial activity against Bifidobacterium thermophilum ATCC 25866; assay type: functional; method in brief: as §2
[8] = system: Bifidobacterium bifidum; assay: Antimicrobial activity against 90 mins oxgall-stressed Bifidobacterium bifidum R0071 after 18 hrs; assay type: functional; method in brief: as §1
[9] = system: Bifidobacterium breve; assay: Antimicrobial activity against 90 mins hydrogen peroxide-stressed Bifidobacterium breve ATCC 15700 after 18 hrs; assay type: functional; method in brief: as §4
[10] = system: Bifidobacterium bifidum; assay: Antimicrobial activity against 60 min 1 M HCl-stressed Bifidobacterium bifidum BB12 after 18 hrs; assay type: functional; method in brief: as §3
[11] = system: Bifidobacterium thermophilum; assay: Antimicrobial activity against 90 mins oxgall-stressed Bifidobacterium thermophilum ATCC 25866 after 18 hrs; assay type: functional; method in brief: as §1
[12] = system: Bifidobacterium longum; assay: Antimicrobial activity against 90 mins hydrogen peroxide-stressed Bifidobacterium longum P/N 601377 after 18 hrs; assay type: functional; method in brief: as §4
[13] = system: Bifidobacterium breve; assay: Antimicrobial activity against Bifidobacterium breve R0070; assay type: functional; method in brief: as §2
[14] = system: Bifidobacterium thermophilum; assay: Antimicrobial activity against 60 min 1 M HCl-stressed Bifidobacterium thermophilum ATCC 25866 after 18 hrs; assay type: functional; method in brief: as §3
[15] = system: Bifidobacterium bifidum; assay: Antimicrobial activity against 90 mins hydrogen peroxide-stressed Bifidobacterium bifidum BB12 after 18 hrs; assay type: functional; method in brief: as §4
[16] = system: Bifidobacterium thermophilum; assay: Antimicrobial activity against 90 mins hydrogen peroxide-stressed Bifidobacterium thermophilum ATCC 25866 after 18 hrs; assay type: functional; method in brief: as §4
[17] = Antimicrobial activity against 90 mins oxgall-stressed Bifidobacterium infantis ATCC 15697 after 18 hrs; assay type: functional, Bifidobacterium longum subsp. infantis; settings: Bifidobacterium longum; method in brief: as §1
[18] = system: Bifidobacterium animalis; assay: Antimicrobial activity against 90 mins hydrogen peroxide-stressed Bifidobacterium animalis ATCC 27536 after 18 hrs; assay type: functional; method in brief: as §4
[19] = system: Bifidobacterium bifidum; assay: Antimicrobial activity against Bifidobacterium bifidum R0071; assay type: functional; method in brief: as §2
[20] = system: Bifidobacterium bifidum; assay: Antimicrobial activity against 90 mins oxgall-stressed Bifidobacterium bifidum ATCC 15696 after 18 hrs; assay type: functional; method in brief: as §1
[21] = system: Bifidobacterium longum; assay: Antimicrobial activity against 90 mins oxgall-stressed Bifidobacterium longum R0175 after 18 hrs; assay type: functional; method in brief: as §1
[22] = Antimicrobial activity against 60 min 1 M HCl-stressed Bifidobacterium infantis ATCC 15697 after 18 hrs; assay type: functional, Bifidobacterium longum subsp. infantis; settings: Bifidobacterium longum; method in brief: as §3
[23] = system: Bifidobacterium breve; assay: Antimicrobial activity against 90 mins hydrogen peroxide-stressed Bifidobacterium breve R0070 after 18 hrs; assay type: functional; method in brief: as §4
[24] = system: Bifidobacterium animalis; assay: Antimicrobial activity against 90 mins oxgall-stressed Bifidobacterium animalis ATCC 27536 after 18 hrs; assay type: functional; method in brief: as §1
[25] = system: Bifidobacterium longum; assay: Antimicrobial activity against 60 min 1 M HCl-stressed Bifidobacterium longum ATCC 15707 after 18 hrs; assay type: functional; method in brief: as §3
[26] = system: Bifidobacterium pseudolongum; assay: Antimicrobial activity against 90 mins oxgall-stressed Bifidobacterium pseudolongum ATCC 25562 after 18 hrs; assay type: functional; method in brief: as §1
[27] = system: Bifidobacterium pseudolongum; assay: Antimicrobial activity against 60 min 1 M HCl-stressed Bifidobacterium pseudolongum ATCC 25562 after 18 hrs; assay type: functional; method in brief: as §3
[28] = system: Bifidobacterium breve; assay: Antimicrobial activity against 90 mins oxgall-stressed Bifidobacterium breve ATCC 15700 after 18 hrs; assay type: functional; method in brief: as §1
[29] = system: Bifidobacterium longum; assay: Antimicrobial activity against Bifidobacterium longum ATCC 15708; assay type: functional; method in brief: as §2
[30] = system: Bifidobacterium longum; assay: Antimicrobial activity against 90 mins oxgall-stressed Bifidobacterium longum ATCC 15708 after 18 hrs; assay type: functional; method in brief: as §1
[31] = system: Bifidobacterium longum; assay: Antimicrobial activity against Bifidobacterium longum ATCC 15707; assay type: functional; method in brief: as §2
[32] = system: Bifidobacterium animalis; assay: Antimicrobial activity against Bifidobacterium animalis ATCC 27536; assay type: functional; method in brief: as §2
[33] = system: Bifidobacterium longum; assay: Antimicrobial activity against 90 mins hydrogen peroxide-stressed Bifidobacterium longum R0175 after 18 hrs; assay type: functional; method in brief: as §4
[34] = system: Bifidobacterium bifidum; assay: Antimicrobial activity against 90 mins oxgall-stressed Bifidobacterium bifidum BB12 after 18 hrs; assay type: functional; method in brief: as §1
[35] = system: Bifidobacterium pseudolongum; assay: Antimicrobial activity against Bifidobacterium pseudolongum ATCC 25562; assay type: functional; method in brief: as §2
[36] = system: Bifidobacterium bifidum; assay: Antimicrobial activity against Bifidobacterium bifidum ATCC 15696; assay type: functional; method in brief: as §2
[37] = system: Bifidobacterium bifidum; assay: Antimicrobial activity against Bifidobacterium bifidum BB12; assay type: functional; method in brief: as §2
[38] = system: Bifidobacterium longum; assay: Antimicrobial activity against 60 min 1 M HCl-stressed Bifidobacterium longum P/N 601377 after 18 hrs; assay type: functional; method in brief: as §3
[39] = system: Bifidobacterium longum; assay: Antimicrobial activity against 90 mins hydrogen peroxide-stressed Bifidobacterium longum ATCC 15708 after 18 hrs; assay type: functional; method in brief: as §4
[40] = system: Bifidobacterium breve; assay: Antimicrobial activity against 60 min 1 M HCl-stressed Bifidobacterium breve R0070 after 18 hrs; assay type: functional; method in brief: as §3
[41] = system: Bifidobacterium longum; assay: Antimicrobial activity against Bifidobacterium longum P/N 601377; assay type: functional; method in brief: as §2
[42] = Antimicrobial activity against Bifidobacterium infantis ATCC 15697; assay type: functional, Bifidobacterium longum subsp. infantis; settings: Bifidobacterium longum; method in brief: as §2
[43] = system: Bifidobacterium longum; assay: Antimicrobial activity against 90 mins hydrogen peroxide-stressed Bifidobacterium longum ATCC 15707 after 18 hrs; assay type: functional; method in brief: as §4
[44] = system: Bifidobacterium breve; assay: Antimicrobial activity against 90 mins oxgall-stressed Bifidobacterium breve R0070 after 18 hrs; assay type: functional; method in brief: as §1
[45] = system: Bifidobacterium animalis; assay: Antimicrobial activity against 60 min 1 M HCl-stressed Bifidobacterium animalis ATCC 27536 after 18 hrs; assay type: functional; method in brief: as §3
[46] = system: Bifidobacterium longum; assay: Antimicrobial activity against 60 min 1 M HCl-stressed Bifidobacterium longum R0175 after 18 hrs; assay type: functional; method in brief: as §3
[47] = system: Bifidobacterium longum; assay: Antimicrobial activity against Bifidobacterium longum R0175; assay type: functional; method in brief: as §2

## O=C(N[C@H](CO)[C@H](O)c1ccc([N+](=O)[O-])cc1)C(Cl)Cl [CHLORAMPHENICOL]
[1]
  MIC: 1.9 mg/L (≈ 5.88 µM)
[2]
  MIC: 7.8 mg/L (≈ 24.1 µM)
[3]
  MIC: 7.8 mg/L (≈ 24.1 µM)
[4]
  MIC: 62.5 mg/L (≈ 193 µM)
[5]
  MIC: 1.9 mg/L (≈ 5.88 µM)
[6]
  MIC: 1.9 mg/L (≈ 5.88 µM)
[7]
  MIC: 7.8 mg/L (≈ 24.1 µM)
[8]
  MIC: 3.9 mg/L (≈ 12.1 µM)
[9]
  MIC: 1.9 mg/L (≈ 5.88 µM)
[10]
  MIC: 1.9 mg/L (≈ 5.88 µM)
[11]
  MIC: 3.9 mg/L (≈ 12.1 µM)
[12]
  MIC: 1.9 mg/L (≈ 5.88 µM)
[13]
  MIC: 7.8 mg/L (≈ 24.1 µM)
[14]
  MIC: 3.9 mg/L (≈ 12.1 µM)
[15]
  MIC: 1.9 mg/L (≈ 5.88 µM)
[16]
  MIC: 1.9 mg/L (≈ 5.88 µM)
[17]
  MIC: 0.98 mg/L (≈ 3.03 µM)
[18]
  MIC: 3.9 mg/L (≈ 12.1 µM)
[19]
  MIC: 1.9 mg/L (≈ 5.88 µM)
[20]
  MIC: 3.9 mg/L (≈ 12.1 µM)
[21]
  MIC: 1.9 mg/L (≈ 5.88 µM)
[22]
  MIC: 0.98 mg/L (≈ 3.03 µM)
[23]
  MIC: 1.9 mg/L (≈ 5.88 µM)
[24]
  MIC: 1.9 mg/L (≈ 5.88 µM)
[25]
  MIC: 7.8 mg/L (≈ 24.1 µM)
[26]
  MIC: 0.98 mg/L (≈ 3.03 µM)
[27]
  MIC: 3.9 mg/L (≈ 12.1 µM)
[28]
  MIC: 3.9 mg/L (≈ 12.1 µM)
[29]
  MIC: 31.2 mg/L (≈ 96.6 µM)
[30]
  MIC: 0.98 mg/L (≈ 3.03 µM)
[31]
  MIC: 15.6 mg/L (≈ 48.3 µM)
[32]
  MIC: 7.8 mg/L (≈ 24.1 µM)
[33]
  MIC: 1.9 mg/L (≈ 5.88 µM)
[34]
  MIC: 1.9 mg/L (≈ 5.88 µM)
[35]
  MIC: 7.8 mg/L (≈ 24.1 µM)
[36]
  MIC: 1.9 mg/L (≈ 5.88 µM)
[37]
  MIC: 1.9 mg/L (≈ 5.88 µM)
[38]
  MIC: 1.9 mg/L (≈ 5.88 µM)
[39]
  MIC: 3.9 mg/L (≈ 12.1 µM)
[40]
  MIC: 3.9 mg/L (≈ 12.1 µM)
[41]
  MIC: 3.9 mg/L (≈ 12.1 µM)
[42]
  MIC: 62.5 mg/L (≈ 193 µM)
[43]
  MIC: 1.9 mg/L (≈ 5.88 µM)
[44]
  MIC: 3.9 mg/L (≈ 12.1 µM)
[45]
  MIC: 1.9 mg/L (≈ 5.88 µM)
[46]
  MIC: 3.9 mg/L (≈ 12.1 µM)
[47]
  MIC: 7.8 mg/L (≈ 24.1 µM)

Reference: ChEMBL document CHEMBL1142148, “Antibiotic susceptibility profile of bifidobacteria as affected by oxgall, acid, and hydrogen peroxide stress” (2007)
